In ChEMBL document CHEMBL1921735, “Antibacterial optimization of 4-aminothiazolyl analogues of the natural product GE2270 A: identification of the cycloalkylcarboxylic acids” (J Med Chem, 2011):
In brackets after ≈: the same amount, converted by molar mass. Activity calls are given as the source filed them.

Assays:
Enterococcus faecalis [1] = assay: Antibacterial activity against Enterococcus faecalis ATCC 29212 by CLSI M07-A8 method; assay type: functional
Outline: (§1)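 Broth microdilution MIC run per CLSI M07-A8 (2009).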

Enterococcus faecium = assay: Antibacterial activity against Enterococcus faecium 7130724 by CLSI M07-A8 method; assay type: functional; outline: as §1
Staphylococcus aureus [2] = assay: Antibacterial activity against methicillin-resistant Staphylococcus aureus isolate A4.018 by CLSI M07-A8 method; assay type: functional
Streptococcus pyogenes = assay: Antibacterial activity against Streptococcus pyogenes ATCC BAA-595 by CLSI M07-A8 method; assay type: functional; outline: as §1
Streptococcus pneumoniae = assay: Antibacterial activity against Streptococcus pneumoniae by CLSI M07-A8 method; assay type: functional, organism-based; outline: as §1
Escherichia coli = assay: Antibacterial activity against Escherichia coli S30 assessed as inhibition of protein synthesis after 2 hrs by luminescence analysis; details: S30, 2 h
Staphylococcus aureus [3] = assay: Antibacterial activity against GE2270-A-resistant Staphylococcus aureus harboring tufA G258D mutant gene by CLSI M07-A8 method; assay type: functional
Staphylococcus aureus [4] = assay: Antibacterial activity against Staphylococcus aureus ATCC 49951 infected in CD1 mouse assessed as protection against bacterial infection administered 5 hrs post infection measured on day 5; assay type: functional
Outline: (§2)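 Mouse lethal systemic infection: ip injection of 1 × 10^8 cfu/mouse (10−100× minimal lethal dose), E. faecalis in 50% sterile rat fecal extract, S. aureus in 0.9% NaCl. Therapy by tail-vein bolus at several doses, six mice per group. Started immediately for E. faecalis; at 1 and 5 h post-inoculation for S. aureus.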

Enterococcus faecalis [5] = assay: Antibacterial activity against Enterococcus faecalis isolate NB04025 infected in CD1 mouse assessed as protection against bacterial infection administered immediately after infection measured on day 5; assay type: functional; details: isolate NB04025, 120 h; outline: as §2
Staphylococcus aureus [6] = assay: Antibacterial activity against Staphylococcus aureus ATCC 01001 infected in thigh of CD1 mouse assessed as prevention of colony formation at 32 mg/kg, ip administered 2 hrs post infection measured after 12 hrs; assay type: functional, organism-based; design: dose 32 mg/kg
Outline: (§3)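 Female CD1 mice (21−25 g), made neutropenic with cyclophosphamide ip at 150 mg/kg (day −4) and 100 mg/kg (day −1). Left thigh infected im with 0.05 mL S. aureus ATCC 01001 (7.5 × 10^5 cfu/thigh), grown 16 h at 36 °C in cation-supplemented Mueller Hinton. Treatment given 2 h post-infection, four mice per group. At 12 or 24 h thighs were excised, homogenized in 0.9% NaCl, serially diluted and plated on blood agar for cfu.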

Staphylococcus aureus [7] = assay: Antibacterial activity against Staphylococcus aureus ATCC 01001 infected in thigh of CD1 mouse assessed as prevention of colony formation at 32 mg/kg, ip administered 2 hrs post infection measured after 24 hrs; assay type: functional, organism-based; design: dose 32 mg/kg; outline: as §3
[8] = Chemical stability of the compound in 15% v/v NaOH, 5% PEG-300, 0.9% saline, 55% v/v water at pH 7.2 to 7.8; assay type: physicochemical; details: buffer
Staphylococcus aureus [9] = assay: Bacteriostatic activity against Staphylococcus aureus ATCC 01001 infected in thigh of CD1 mouse assessed as prevention of colony formation at 80 mg/kg, po administered 2 hrs post infection measured after 12 hrs; assay type: functional, organism-based; design: dose 80 mg/kg; outline: as §3
Staphylococcus aureus [10] = assay: Bacteriostatic activity against Staphylococcus aureus ATCC 01001 infected in thigh of CD1 mouse assessed as prevention of colony formation at 80 mg/kg, po administered 2 hrs post infection measured after 24 hrs; assay type: functional, organism-based; design: dose 80 mg/kg; outline: as §3

Compound	MIC (Enterococcus faecalis [1]) [µg/mL]	MIC (Enterococcus faecium) [µg/mL]	MIC (Staphylococcus aureus [2]) [µg/mL]	MIC (Streptococcus pyogenes) [µg/mL]	Activity (Streptococcus pneumoniae)	IC50 (Escherichia coli) [nM]	Activity (Staphylococcus aureus [3])	ED50 (Staphylococcus aureus [4]) [mg/kg]	ED50 (Enterococcus faecalis [5]) [mg/kg]	Activity (Staphylococcus aureus [6])	Activity (Staphylococcus aureus [7])	Stability [8] [weeks]	Activity (Staphylococcus aureus [9])	Activity (Staphylococcus aureus [10])
CNC(=O)C[C@@H]1NC(=O)c2csc(n2)-c2ccc(-c3nc(NC(=O)CCCO)cs3)nc2-c2csc(n2)-c2csc(n2)[C@H]([C@@H](O)c2ccccc2)NC(=O)CNC(=O)c2nc(sc2COC)[C@H](C(C)C)NC(=O)c2nc1sc2C	0.5 (≈ 0.423 µM)	0.5 (≈ 0.423 µM)	1 (≈ 0.846 µM)	> 32	Active	> 16000								
CNC(=O)C[C@@H]1NC(=O)c2csc(n2)-c2ccc(-c3nc(NC(=O)C(F)(F)F)cs3)nc2-c2csc(n2)-c2csc(n2)[C@H]([C@@H](O)c2ccccc2)NC(=O)CNC(=O)c2nc(sc2COC)[C@H](C(C)C)NC(=O)c2nc1sc2C	1 (≈ 0.839 µM)	1 (≈ 0.839 µM)	> 32	> 32	Active	> 32000								
CNC(=O)C[C@@H]1NC(=O)c2csc(n2)-c2ccc(-c3nc(NC(=O)CCCCC(=O)OC)cs3)nc2-c2csc(n2)-c2csc(n2)[C@H]([C@@H](O)c2ccccc2)NC(=O)CNC(=O)c2nc(sc2COC)[C@H](C(C)C)NC(=O)c2nc1sc2C	4 (≈ 3.23 µM)	2 (≈ 1.61 µM)	> 32	> 32	Active	> 32000								
CNC(=O)C[C@@H]1NC(=O)c2csc(n2)-c2ccc(-c3nc(NC(=O)CCCCC(=O)O)cs3)nc2-c2csc(n2)-c2csc(n2)[C@H]([C@@H](O)c2ccccc2)NC(=O)CNC(=O)c2nc(sc2COC)[C@H](C(C)C)NC(=O)c2nc1sc2C	0.06 (≈ 0.049 µM)	0.125 (≈ 0.102 µM)	0.125 (≈ 0.102 µM)	4 (≈ 3.27 µM)	Active	1200	inactive	10.5	5.5					
CNC(=O)C[C@@H]1NC(=O)c2csc(n2)-c2ccc(-c3nc(NC(=O)CCCN(C)C)cs3)nc2-c2csc(n2)-c2csc(n2)[C@H]([C@@H](O)c2ccccc2)NC(=O)CNC(=O)c2nc(sc2COC)[C@H](C(C)C)NC(=O)c2nc1sc2C	0.5 (≈ 0.413 µM)	1 (≈ 0.827 µM)	1 (≈ 0.827 µM)	4 (≈ 3.31 µM)	Active	2600								
CCCCCCCCCC(=O)N[C@@H](Cc1c[nH]c2ccccc12)C(=O)N[C@H](CC(N)=O)C(=O)N[C@@H](CC(=O)O)C(=O)N[C@@H]1C(=O)NCC(=O)N[C@@H](CCCN)C(=O)N[C@@H](CC(=O)O)C(=O)N[C@H](C)C(=O)N[C@@H](CC(=O)O)C(=O)NCC(=O)N[C@H](CO)C(=O)N[C@@H]([C@H](C)CC(=O)O)C(=O)N[C@@H](CC(=O)c2ccccc2N)C(=O)O[C@@H]1C										Active	Active			
CNC(=O)C[C@@H]1NC(=O)c2csc(n2)-c2ccc(-c3nc(NC(=O)OCCCC(N)=O)cs3)nc2-c2csc(n2)-c2csc(n2)[C@H]([C@@H](O)c2ccccc2)NC(=O)CNC(=O)c2nc(sc2COC)[C@H](C(C)C)NC(=O)c2nc1sc2C	0.25 (≈ 0.204 µM)	0.25 (≈ 0.204 µM)	0.5 (≈ 0.408 µM)	> 32	Active	2400								
CNC(=O)C[C@@H]1NC(=O)c2csc(n2)-c2ccc(-c3nc(NC(=O)CCCCP(=O)(O)O)cs3)nc2-c2csc(n2)-c2csc(n2)[C@H]([C@@H](O)c2ccccc2)NC(=O)CNC(=O)c2nc(sc2COC)[C@H](C(C)C)NC(=O)c2nc1sc2C	> 32	> 32	> 32	> 32	Active	1500								
CNC(=O)C[C@@H]1NC(=O)c2csc(n2)-c2ccc(-c3nc(NC(=O)[C@H](C)CCC(=O)O)cs3)nc2-c2csc(n2)-c2csc(n2)[C@H]([C@@H](O)c2ccccc2)NC(=O)CNC(=O)c2nc(sc2COC)[C@H](C(C)C)NC(=O)c2nc1sc2C	0.25 (≈ 0.204 µM)	0.5 (≈ 0.408 µM)	0.25 (≈ 0.204 µM)	4 (≈ 3.27 µM)	Active		inactive	10.6	11.1					
CNC(=O)C[C@@H]1NC(=O)c2csc(n2)-c2ccc(-c3nc(NC(=O)O[C@H]4CC[C@H](N)CC4)cs3)nc2-c2csc(n2)-c2csc(n2)[C@H]([C@@H](O)c2ccccc2)NC(=O)CNC(=O)c2nc(sc2COC)[C@H](C(C)C)NC(=O)c2nc1sc2C	0.5 (≈ 0.404 µM)	0.5 (≈ 0.404 µM)	1 (≈ 0.808 µM)	8 (≈ 6.46 µM)	Active		inactive	19.3	< 3.3					
CNC(=O)C[C@@H]1NC(=O)c2csc(n2)-c2ccc(-c3nc(NC(=O)[C@H](CN)CCC(=O)O)cs3)nc2-c2csc(n2)-c2csc(n2)[C@H]([C@@H](O)c2ccccc2)NC(=O)CNC(=O)c2nc(sc2COC)[C@H](C(C)C)NC(=O)c2nc1sc2C	0.5 (≈ 0.403 µM)	1 (≈ 0.807 µM)	1 (≈ 0.807 µM)	> 32	Active		inactive	9.5	> 60					
CNC(=O)C[C@@H]1NC(=O)c2csc(n2)-c2ccc(-c3nc(NC(=O)OCCOCCOCCOC)cs3)nc2-c2csc(n2)-c2csc(n2)[C@H]([C@@H](O)c2ccccc2)NC(=O)CNC(=O)c2nc(sc2COC)[C@H](C(C)C)NC(=O)c2nc1sc2C	0.5 (≈ 0.389 µM)	0.5 (≈ 0.389 µM)	4 (≈ 3.11 µM)	> 32	Active	10800								
CNC(=O)C[C@@H]1NC(=O)c2csc(n2)-c2ccc(-c3nc(NC(=O)O[C@H]4CC[C@H](C(=O)O)CC4)cs3)nc2-c2csc(n2)-c2csc(n2)[C@H]([C@@H](O)c2ccccc2)NC(=O)CNC(=O)c2nc(sc2COC)[C@H](C(C)C)NC(=O)c2nc1sc2C	0.06 (≈ 0.0474 µM)	0.03 (≈ 0.0237 µM)	0.125 (≈ 0.0987 µM)	2 (≈ 1.58 µM)	Active			4.3	0.2			> 1		
CNC(=O)C[C@@H]1NC(=O)c2csc(n2)-c2ccc(-c3nc(NC(=O)O[C@H]4C[C@@H](C(=O)O)C4)cs3)nc2-c2csc(n2)-c2csc(n2)[C@H]([C@@H](O)c2ccccc2)NC(=O)CNC(=O)c2nc(sc2COC)[C@H](C(C)C)NC(=O)c2nc1sc2C	0.06 (≈ 0.0484 µM)	0.03 (≈ 0.0242 µM)	0.06 (≈ 0.0484 µM)	1 (≈ 0.807 µM)	Active			2.9	1					
CNC(=O)C[C@@H]1NC(=O)c2csc(n2)-c2ccc(-c3nc(NC(=O)CCCCN)cs3)nc2-c2csc(n2)-c2csc(n2)[C@H]([C@@H](O)c2ccccc2)NC(=O)CNC(=O)c2nc(sc2COC)[C@H](C(C)C)NC(=O)c2nc1sc2C	0.5 (≈ 0.418 µM)	1 (≈ 0.836 µM)	1 (≈ 0.836 µM)	4 (≈ 3.35 µM)	Active	1900								
CC(=O)NC[C@H]1CN(c2ccc(N3CCOCC3)c(F)c2)C(=O)O1													Active	Active
CNC(=O)C[C@@H]1NC(=O)c2csc(n2)-c2ccc(-c3nc(NC(=O)OCCCC(=O)O)cs3)nc2-c2csc(n2)-c2csc(n2)[C@H]([C@@H](O)c2ccccc2)NC(=O)CNC(=O)c2nc(sc2COC)[C@H](C(C)C)NC(=O)c2nc1sc2C	0.03 (≈ 0.0245 µM)	0.06 (≈ 0.0489 µM)	0.06 (≈ 0.0489 µM)	1 (≈ 0.815 µM)	Active		inactive	5.4	3.1					
CNC(=O)C[C@@H]1NC(=O)c2csc(n2)-c2ccc(-c3nc(NC(=O)c4cnc(C(=O)O)cn4)cs3)nc2-c2csc(n2)-c2csc(n2)[C@H]([C@@H](O)c2ccccc2)NC(=O)CNC(=O)c2nc(sc2COC)[C@H](C(C)C)NC(=O)c2nc1sc2C	0.25 (≈ 0.201 µM)	0.25 (≈ 0.201 µM)	0.5 (≈ 0.401 µM)	8 (≈ 6.42 µM)	Active			13.9	2.2					
